Active and inactive are the calls of the source. No cut-off for these calls is given here.
Assays:
[1] = Antiproliferative activity against Hs683 cells after 72 hrs by MTT assay; type: functional, cell-based, Homo sapiens, Hs 683; conditions: Homo sapiens, Hs 683, 72 h
Method in brief: (§1)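 Cells cultured with each compound for three days; growth then read by the MTT colorimetric assay and reported as IC50 (µM).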

[2] = Antiproliferative activity against U373MG cells after 72 hrs by MTT assay; type: functional, cell-based, Homo sapiens, U-373MG ATCC; conditions: Homo sapiens, U373 MG, 72 h; method in brief: as §1
HCT-15 = experiment: Antiproliferative activity against HCT15 cells after 72 hrs by MTT assay; type: functional, cell-based, Homo sapiens; conditions: Homo sapiens, HCT-15, 72 h; method in brief: as §1
LoVo = experiment: Antiproliferative activity against LoVo cells after 72 hrs by MTT assay; type: functional, cell-based, Homo sapiens; conditions: Homo sapiens, LoVo, 72 h; method in brief: as §1
A549 [3] = experiment: Antiproliferative activity against A549 cells after 72 hrs by MTT assay; type: functional, cell-based, Homo sapiens; conditions: Homo sapiens, A549, 72 h; method in brief: as §1
MCF7 [4] = experiment: Antiproliferative activity against MCF7 cells after 72 hrs by MTT assay; type: functional, cell-based, Homo sapiens; method in brief: as §1
[5] = Toxicity in ip dosed B6D2F1 mouse; type: organism-based; conditions: in vivo
Method in brief: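 Acute MTD was set by a single i.p. dose to groups of three healthy female B6D2F1 mice, at 2.5, 5, 10, 20, 40, 80 and 160 mg/kg. The MTD is the dose just below the lowest dose that killed at least one mouse.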

L1210 [6] = experiment: Antitumor activity in L1210 cells xenografted B6D2F1 mouse at 10 mg/kg, ip relative to control; type: functional; conditions: route intraperitoneal
Method in brief: (§2)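 Mice grafted with L1210 leukaemia cells on day 0, then dosed i.p. four times weekly on days 1-4 and 8-11. Five mice per group. Outcome is %T/C, the median survival of treated over control. Kruskal-Wallis test followed by Dunn comparisons against control.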

L1210 [7] = experiment: Antitumor activity in L1210 cells xenografted B6D2F1 mouse at 20 mg/kg, ip relative to control; type: functional; conditions: route intraperitoneal; method in brief: as §2
L1210 [8] = experiment: Antitumor activity in L1210 cells xenografted B6D2F1 mouse at 40 mg/kg, ip relative to control; type: functional; conditions: route intraperitoneal; method in brief: as §2
L1210 [9] = experiment: Antitumor activity in L1210 cells xenografted B6D2F1 mouse at 80 mg/kg, ip relative to control; type: functional; conditions: route intraperitoneal; method in brief: as §2
L1210 [10] = experiment: Antitumor activity in L1210 cells xenografted B6D2F1 mouse at 120 mg/kg, ip relative to control; type: functional; conditions: route intraperitoneal; method in brief: as §2
Mus musculus [11] = experiment: Toxicity in B6D2F1 mouse at 120 mg/kg, ip; type: organism-based; set-up: dose 120 mg/kg, route intraperitoneal; conditions: in vivo
Method in brief: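 Healthy female B6D2F1 mice, 10 per group, dosed i.p. in DMSO/saline (5:95 v/v) three times weekly for five weeks at two levels set relative to MTD; sacrificed 3 days after final dose; platelet, RBC and WBC counted by Coulter counter.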

Mus musculus [12] = experiment: Hematotoxicity in ip dosed B6D2F1 mouse assessed as decrease in platelet count; type: organism-based; conditions: in vivo
Method in brief: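 Healthy female B6D2F1 mice, 10 per group, dosed i.p. three times weekly for five weeks at two dose levels set relative to MTD. Vehicle DMSO/saline 5:95 v/v. Killed 3 days after the last dose; blood platelet, RBC and WBC counts taken with a Coulter counter.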

[13] = molecular target: T1, DNA topoisomerase 1 (Homo sapiens) (UniProt P11387); experiment: Inhibition of human topoisomerase 1 by DNA unwinding test
T1 sequence (whole entry): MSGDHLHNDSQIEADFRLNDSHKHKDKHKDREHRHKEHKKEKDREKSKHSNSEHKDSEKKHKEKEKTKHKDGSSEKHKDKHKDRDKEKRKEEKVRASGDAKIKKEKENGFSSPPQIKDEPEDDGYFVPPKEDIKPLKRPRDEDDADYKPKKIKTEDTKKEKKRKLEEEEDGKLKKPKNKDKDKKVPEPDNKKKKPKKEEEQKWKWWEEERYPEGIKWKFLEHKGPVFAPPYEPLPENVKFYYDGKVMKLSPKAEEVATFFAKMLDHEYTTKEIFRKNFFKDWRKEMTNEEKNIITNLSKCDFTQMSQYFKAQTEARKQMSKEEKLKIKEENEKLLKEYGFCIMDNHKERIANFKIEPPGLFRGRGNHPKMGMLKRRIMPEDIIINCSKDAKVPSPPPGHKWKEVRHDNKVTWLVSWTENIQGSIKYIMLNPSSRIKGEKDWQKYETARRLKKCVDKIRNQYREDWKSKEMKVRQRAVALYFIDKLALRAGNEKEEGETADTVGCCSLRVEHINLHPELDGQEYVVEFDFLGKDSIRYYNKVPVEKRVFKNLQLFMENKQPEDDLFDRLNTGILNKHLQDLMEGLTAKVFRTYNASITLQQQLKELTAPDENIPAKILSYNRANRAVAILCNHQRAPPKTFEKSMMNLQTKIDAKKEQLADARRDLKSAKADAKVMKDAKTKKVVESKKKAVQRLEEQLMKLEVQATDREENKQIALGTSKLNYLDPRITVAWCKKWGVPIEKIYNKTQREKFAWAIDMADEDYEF
Method in brief: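 DNA unwinding assay: relaxed pBR322 plasmid converted to supercoiled form in presence of topoisomerase I; compounds at final 4–32 µM (one up to 15–55 µM); ethidium bromide-stained agarose gels; UC50 taken as concentration shifting relaxed band to midpoint between supercoiled and relaxed states.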

[14] = molecular target: DNA topoisomerase 2-alpha (Homo sapiens) (UniProt P11388); experiment: Inhibition of human topoisomerase 2-mediated kinetoplast DNA […] at 50 uM
Method in brief: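 Topoisomerase II strand-passage activity by kDNA decatenation; compounds at 50 µM; catenated networks stay in wells, decatenated kDNA enters ethidium bromide-stained agarose gel; no-enzyme and no-drug reactions as controls.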

MCF7 [15] = experiment: Induction of apoptosis in human MCF7 cells assessed as p53 activation; type: functional, cell-based
Method in brief: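 MCF-7 cells treated and p53 activation assessed by immunoblotting, with tubulin as loading control. Adriamycin (2.5 µM, 24 h) served as positive control.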

Homo sapiens = organism: Homo sapiens; experiment: Inhibition of human topoisomerase 2 at 50 uM by plasmid linearization assay
PC-3 = experiment: Induction of senescence in human PC3 cells; type: functional, cell-based
Method in brief: (§3)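 SA-β-galactosidase staining of PC-3 and DU-145 prostate cancer cells after 72 h at 10 µM; adriamycin 20 nM as positive control; expressed as percentage of positively stained cells.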

DU-145 = experiment: Induction of senescence in human DU145 cells; type: functional, cell-based; method in brief: as §3
A549 [16] = experiment: Antitumor activity against human A549 cells xenografted in mouse at 10 mg/kg, iv; type: functional, organism-based; set-up: dose 10 mg/kg
Method in brief: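 Human A549 NSCLC cells grafted orthotopically into the lungs of immunocompromised mice. Compound given i.v. at 10 mg/kg. Survival gain assessed by survival curve analysis.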

MDA-MB-231 = experiment: Antitumor activity against human MDA-MB-231 cells xenografted in immunocompromised mouse at 10 mg/kg, iv

Chain of DNA topoisomerase 2-alpha (Homo sapiens) (P11388 whole entry): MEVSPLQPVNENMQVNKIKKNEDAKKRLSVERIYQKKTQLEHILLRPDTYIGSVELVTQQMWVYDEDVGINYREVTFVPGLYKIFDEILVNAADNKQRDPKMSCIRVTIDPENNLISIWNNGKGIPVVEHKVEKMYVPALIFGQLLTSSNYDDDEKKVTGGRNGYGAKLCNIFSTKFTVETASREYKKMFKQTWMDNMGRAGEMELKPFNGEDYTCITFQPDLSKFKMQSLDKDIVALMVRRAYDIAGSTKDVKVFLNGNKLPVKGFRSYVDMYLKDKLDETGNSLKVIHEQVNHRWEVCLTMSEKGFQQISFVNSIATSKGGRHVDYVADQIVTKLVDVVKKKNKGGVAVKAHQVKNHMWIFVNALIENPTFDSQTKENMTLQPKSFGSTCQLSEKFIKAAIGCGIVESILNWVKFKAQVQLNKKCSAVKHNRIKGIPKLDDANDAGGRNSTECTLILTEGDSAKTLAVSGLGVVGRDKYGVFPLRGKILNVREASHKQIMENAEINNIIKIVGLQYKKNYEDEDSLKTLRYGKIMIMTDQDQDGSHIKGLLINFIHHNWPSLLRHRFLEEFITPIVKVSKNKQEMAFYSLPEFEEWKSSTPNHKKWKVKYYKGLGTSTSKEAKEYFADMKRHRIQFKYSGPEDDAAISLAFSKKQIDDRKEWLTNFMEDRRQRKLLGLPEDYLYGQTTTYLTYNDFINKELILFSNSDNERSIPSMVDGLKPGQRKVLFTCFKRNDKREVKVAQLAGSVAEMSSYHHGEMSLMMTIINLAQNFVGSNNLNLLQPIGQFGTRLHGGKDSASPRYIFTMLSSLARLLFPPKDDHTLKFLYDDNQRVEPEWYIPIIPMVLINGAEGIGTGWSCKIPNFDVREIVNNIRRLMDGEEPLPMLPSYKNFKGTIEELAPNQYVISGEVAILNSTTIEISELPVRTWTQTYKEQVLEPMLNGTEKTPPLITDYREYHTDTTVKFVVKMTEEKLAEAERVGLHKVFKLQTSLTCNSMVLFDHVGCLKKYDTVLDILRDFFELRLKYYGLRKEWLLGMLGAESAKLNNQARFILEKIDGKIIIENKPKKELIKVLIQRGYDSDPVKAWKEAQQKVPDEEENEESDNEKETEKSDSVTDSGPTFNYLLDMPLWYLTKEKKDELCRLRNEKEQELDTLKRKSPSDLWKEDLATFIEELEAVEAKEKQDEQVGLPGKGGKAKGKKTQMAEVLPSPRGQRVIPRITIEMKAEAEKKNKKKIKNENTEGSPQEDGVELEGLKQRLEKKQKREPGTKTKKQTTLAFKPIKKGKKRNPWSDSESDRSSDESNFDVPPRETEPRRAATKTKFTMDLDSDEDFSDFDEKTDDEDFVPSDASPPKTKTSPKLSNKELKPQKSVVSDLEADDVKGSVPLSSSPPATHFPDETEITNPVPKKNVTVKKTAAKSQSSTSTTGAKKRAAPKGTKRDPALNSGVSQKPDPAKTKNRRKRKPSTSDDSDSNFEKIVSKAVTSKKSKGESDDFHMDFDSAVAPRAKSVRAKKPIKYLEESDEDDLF

For CN(C)CCN1C(=O)c2cccc3cc(/N=C\c4cc5c(cc4[N+](=O)[O-])OCO5)cc(c23)C1=O, which IC50 [1] is on record?
Its IC50 is over 10 µM.

And the IC50 [2]?
The IC50 was 5 µM.

And the IC50 (HCT-15)?
The IC50 was over 10 µM.

And the IC50 (LoVo)?
The IC50 was over 10 µM.

What about the IC50 (A549 [3]) of the same compound?
Its IC50 is over 10 µM.

And the IC50 (MCF7 [4]; Homo sapiens, MCF7, 72 h)?
Its IC50 is over 10 µM.

What about the MTD [5] of the same compound?
Its MTD is over 160 mg/kg.

What about the Activity (L1210 [6]) of the same compound?
The Activity was 215%.

And the Activity (L1210 [7])?
The Activity was 195%.

And the Activity (L1210 [8])?
The Activity was 278%.

What about the Activity (L1210 [9]) of the same compound?
Its Activity is over 300%.

And the Activity (L1210 [10])?
The Activity was 40%.

What about the Activity (Mus musculus [11]) of the same compound?
Its Activity is “Toxic”.

And the Activity (Mus musculus [12])?
Its Activity is “Toxic”.

What does the source list for CN(C)CCN1C(=O)c2cccc3cc(NC(=O)Cc4ccc(Cl)cc4)cc(c23)C1=O?
IC50 [1]: 7 µM; IC50 [2]: 5.8 µM; IC50 (HCT-15): 5.5 µM; IC50 (LoVo): 4.8 µM; IC50 (A549 [3]): 4.7 µM; IC50 (MCF7 [4]; Homo sapiens, MCF7, 72 h): 4.8 µM; MTD [5]: 20 mg/kg; Activity (L1210 [6]): 200%

Which results are given for CN(C)CCN1C(=O)c2cccc3cc(/N=C\c4ccc5c(c4)OCO5)cc(c23)C1=O?
IC50 [1]: > 10 µM; IC50 [2]: > 10 µM; IC50 (HCT-15): 9 µM; IC50 (LoVo): 8.3 µM; IC50 (A549 [3]): > 10 µM; IC50 (MCF7 [4]; Homo sapiens, MCF7, 72 h): > 10 µM; MTD [5]: 80 mg/kg; Activity (L1210 [6]): 115%; Activity (L1210 [7]): 150%; Activity (L1210 [8]): 165%; Activity (L1210 [9]): 288%; Activity (L1210 [10]): 41%; Activity (Mus musculus [11]): Toxic; Activity (Mus musculus [12]): Toxic

Which results are given for CN(C)CCN1C(=O)c2cccc3cc(N)cc(c23)C1=O.Cl?
IC50 [1]: 4.7 µM; IC50 [2]: 4.5 µM; IC50 (HCT-15): 8.8 µM; IC50 (LoVo): 3.5 µM; IC50 (A549 [3]): 4.8 µM; IC50 (MCF7 [4]; mcf7): 9 µM; Activity (L1210 [6]): 120%

Which results are given for CN(C)CCN1C(=O)c2cccc3cc(/N=C\c4cc(O)ccc4O)cc(c23)C1=O?
UC50 [13]: 13 µM; Activity [14]: Active; Activity (MCF7 [15]): Active; Activity (Homo sapiens): Active

With COc1ccc(CC(=O)Nc2cc3c4c(cccc4c2)C(=O)N(CCN(C)C)C3=O)cc1 as the compound, how does the IC50 [1] read?
The IC50 was 4.2 µM.

And the IC50 [2]?
The IC50 was 2.7 µM.

What about the IC50 (HCT-15) of the same compound?
The IC50 was 2.8 µM.

What about the IC50 (LoVo) of the same compound?
The IC50 was 1.3 µM.

What about the IC50 (A549 [3]) of the same compound?
The IC50 was 3.2 µM.

What about the IC50 (MCF7 [4]; Homo sapiens, MCF7, 72 h) of the same compound?
The IC50 was 2.2 µM.

What about the MTD [5] of the same compound?
The MTD was 10 mg/kg.

What about the Activity (L1210 [6]) of the same compound?
The Activity was 107%.

With CCOC(=O)CC(=O)Nc1cc2c3c(cccc3c1)C(=O)N(CCN(C)C)C2=O as the compound, how does the IC50 [1] read?
Its IC50 is over 10 µM.

What about the IC50 [2] of the same compound?
Its IC50 is over 10 µM.

What about the IC50 (HCT-15) of the same compound?
Its IC50 is over 10 µM.

And the IC50 (LoVo)?
The IC50 was over 10 µM.

What about the IC50 (A549 [3]) of the same compound?
The IC50 was over 10 µM.

And the IC50 (MCF7 [4]; Homo sapiens, MCF7, 72 h)?
Its IC50 is over 10 µM.

And the MTD [5]?
Its MTD is over 80 mg/kg.

What about the Activity (L1210 [6]) of the same compound?
The Activity was 129%.

With CN(C)CCN1C(=O)c2cccc3cc(NC(=O)C(Cl)(Cl)Cl)cc(c23)C1=O as the compound, how does the IC50 [1] read?
Its IC50 is over 10 µM.

And the IC50 [2]?
Its IC50 is 8.9 µM.

And the IC50 (HCT-15)?
Its IC50 is over 10 µM.

What about the IC50 (LoVo) of the same compound?
The IC50 was 6.4 µM.

What about the IC50 (A549 [3]) of the same compound?
The IC50 was 10 µM.

What about the IC50 (MCF7 [4]; Homo sapiens, MCF7, 72 h) of the same compound?
The IC50 was over 10 µM.

And the MTD [5]?
Its MTD is over 80 mg/kg.

What about the Activity (L1210 [7]) of the same compound?
Its Activity is 150%.

For COc1cccc2c1C(=O)c1c(O)c3c(c(O)c1C2=O)C[C@@](O)(C(=O)CO)C[C@@H]3O[C@H]1C[C@H](N)[C@H](O)[C@H](C)O1, which Activity (PC-3) is on record?
The Activity was “inactive”.

What about the Activity (DU-145) of the same compound?
The Activity was “Active”.

For CN(C)CCN1C(=O)c2cccc3cc(N)cc(c23)C1=O, which Activity (A549 [16]) is on record?
The Activity was “inactive”.

And the UC50 [13]?
Its UC50 is 8 µM.

And the Activity [14]?
Its Activity is “Active”.

What about the Activity (MCF7 [15]) of the same compound?
Its Activity is “Active”.

And the Activity (Homo sapiens)?
Its Activity is “Active”.

And the Activity (MDA-MB-231)?
The Activity was “Active”.

Source: ChEMBL document CHEMBL1148725, “2,2,2-Trichloro-N-({2-[2-(dimethylamino)ethyl]-1,3-dioxo-2,3-dihydro-1H-benzo[de]isoquinolin- 5-yl}carbamoyl)acetamide (UNBS3157), a novel nonhematotoxic naphthalimide derivative with potent antitumor activity” (J Med Chem, 2007)
